# Screening results from PubChem BioAssay.
# bIAP inh = blocks bovine intestinal alkaline phosphatase activity; purified bovine IAP, CDP-star luminescence, 30 min; inhibition, % at 20 µM; 190,000 tested, under 10 active;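 active = over 50% inhibition of intestinal alkaline phosphatase at 20 µM in the single-dose screen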
#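 test system = bovine IAP enzyme | medium = DEA buffer 100 mM, pH 9.8, with MgCl2 1.0 mM, ZnCl2 0.02 mM | detection = luminescence | dosing = single compound dose of 20 µM, 2% DMSO final | incubation = 30 min reaction at room temperature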
# mIAP inh = mouse IAP inhibition; 330,000 compounds, 0.2% hits; purified mouse IAP, CDP-Star luminescence, 30 min; inhibition, % at 10 µM;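 active = inhibition of at least 40% at 10 µM in the primary screen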;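 note: plate controls were DMSO with enzyme for no effect and no enzyme wells for full effect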
# mIAP act = mouse IAP activation. 330,000 compounds, 0.24% hits. activation factor at 10 µM. muIAP, CDP-Star luminescence, 30 min; hits give high values; 1 = vehicle-only enzyme signal, 0 = enzyme-free wells;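 active = activation factor of at least 2 at 20 µM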
#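 Assay system: mouse IAP enzyme; reagent: chemiluminescent substrate CDP-Star; dosing: test compounds delivered from DMSO solution; schedule: 30 min at room temperature; measured by: luminescence from enzymatic CDP-Star hydrolysis; controls: DMSO-only wells and no-enzyme negative control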
# bIAP activator = intestinal alkaline phosphatase (bovine) activation; activation factor at 20 µM; 200,000 compounds, 0.17% hits; AID 1016; purified bovine IAP, CDP-star luminescence, 30 min; hits give high values; fold of DMSO-control signal, blank-subtracted;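 active = activation factor of 2 or more at 20 µM, a signal rise over negative controls twice the positive control's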
# hIAP inh = human IAP inhibition. purified IAP, CDP-Star luminescence, 30 min. inhibition, % at 10 µM. 330,000 compounds, 0.12% hits. AID 2544;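 active = inhibition reaching a set limit with compound at 10 µM in the primary screen, cut at about 35% in these data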;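 note: plate controls were DMSO wells with enzyme for no effect and no-enzyme buffer wells for full effect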
# Target sequence (P09923 whole entry, looked up): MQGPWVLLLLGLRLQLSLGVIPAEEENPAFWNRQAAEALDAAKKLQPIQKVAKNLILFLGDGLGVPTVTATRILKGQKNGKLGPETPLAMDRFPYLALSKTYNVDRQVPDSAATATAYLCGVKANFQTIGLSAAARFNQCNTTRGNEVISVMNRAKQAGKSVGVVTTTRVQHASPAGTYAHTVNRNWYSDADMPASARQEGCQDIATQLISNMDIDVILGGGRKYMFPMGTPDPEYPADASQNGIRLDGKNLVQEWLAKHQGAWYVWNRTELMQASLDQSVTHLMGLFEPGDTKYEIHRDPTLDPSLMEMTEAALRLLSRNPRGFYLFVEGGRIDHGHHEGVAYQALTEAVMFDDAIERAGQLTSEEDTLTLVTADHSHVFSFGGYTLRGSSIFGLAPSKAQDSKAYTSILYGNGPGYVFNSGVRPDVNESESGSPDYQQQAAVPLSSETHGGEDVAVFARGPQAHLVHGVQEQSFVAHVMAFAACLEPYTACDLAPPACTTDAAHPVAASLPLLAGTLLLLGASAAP
# hIAP act = human IAP activation | P09923 | purified human IAP, CDP-Star luminescence, 30 min; hits give high values; 1 = vehicle-only enzyme, 0 = enzyme-free background | activation factor at 10 µM | 330,000 compounds, 0.16% hits | AID 2524;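 active = activation factor of the enzyme at least 2-fold when tested at 20 µM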
# mIAP inh conf = mouse IAP inhibition confirmation. inhibition, % at 10 µM. 11,000 compounds, 4.7% hits. shares compounds with mIAP inh. purified mouse IAP, CDP-Star luminescence, 30 min. AID 434971;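 active = inhibition of at least 40% at 10 µM in either of the two replicates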;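 note: plate controls were DMSO wells with enzyme for no effect and buffer wells lacking enzyme for full effect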
# An asterisk follows results filed as active; i = inactive; . = not tested or not shown. Rows were chosen to be rich in hits. Some 0.72% of all compounds tested hit in one or more screens of this group.
SMILES,bIAP inh,mIAP inh,mIAP act,bIAP activator,hIAP inh,hIAP act,mIAP inh conf
Cc1ccc(C)c(OCCC(=O)Nc2cc(S(=O)(=O)N3CCCCC3)ccc2C)c1,.,-48,1.5,.,1,0.99,.
CN1CCN(S(=O)(=O)c2ccc3[nH]c(=O)oc3c2)CC1,19,43*,0.57,0.8,14,0.86,59*
CCOCCCNC(=O)c1ccc2c(=O)n(Cc3ccc4c(c3)OCO4)c(=S)[nH]c2c1,-15,9,0.91,1.2,-8,1.1,.
CCOC(=O)c1ccc(NC(=O)Nc2ccc3c(c2)OCCO3)cc1,-6,-192,2.9*,1.1,-12,1.1,-106
CCOc1ccc(NS(=O)(=O)c2ccc3[nH]c(=O)c(=O)[nH]c3c2)cc1,-17,-3,1,1.2,14,0.86,.
CCC(C)NC(=O)Nc1ccc2c(c1)N(C)C(=O)c1ccccc1S2 (centres undefined),-260,-240,3.4*,3.6*,-6,1.1,-100
COc1ccccc1NS(=O)(=O)c1cc([N+](=O)[O-])ccc1N/N=C/c1c[nH]c2ccccc12,47,22,0.78,0.5,11,0.89,.
O=C(N/N=C/c1ccco1)c1cccc(S(=O)(=O)Nc2ccccc2Cl)c1,27,54*,0.47,0.7,10,0.9,61*
O=c1c(O)c(-c2cc(O)c(O)c(O)c2)oc2cc(O)cc(O)c12,.,75*,0.25,.,-20,1.2,75*
O=C(CCCN1C(=O)/C(=C/c2cccs2)SC1=S)Nc1ccc(O)c(C(=O)O)c1,4,.,.,1,.,.,.
COc1ccc(S(=O)(=O)N(C)C[C@H]2Oc3ccc(NC(=O)NC(C)C)cc3C(=O)N([C@H](C)CO)C[C@@H]2C)cc1,.,-43,1.4,.,-12,1.1,.
Nn1c(SCC(=O)Nc2nccs2)nnc1-c1cccnc1,.,-5,1.1,.,2,0.98,.
C#CCOCCOCCOCCNc1nc(N2CCN(C(=O)CCCCCCCCCCNC(=O)[C@H]([C@@H](C)CC)n3cc(CCCCN=C(N)N)nn3)CC2)nc(N2CCN(C(=O)CCCCCCCCCCNC(=O)[C@H](CO)n3cc(CCCCCN)nn3)CC2)n1,.,i,6.4*,.,-38,1.4,i
O=C(CCN1C(=O)/C(=C/c2ccco2)SC1=S)Nc1ccc(C(=O)O)c(O)c1,.,62*,0.39,.,-4,1,78*
Cc1csc(N)n1,12,3,0.97,0.9,-2,1,.
COc1cccc(C(CC(=O)Nc2cccc3ccccc23)NC(=O)c2ccccc2)c1 (centres undefined),-44,-108,2.1*,1.4,-4,1,-119
O=C(Nn1c(SCc2ccccc2F)nc2ccsc2c1=O)c1ccccc1,3,-10,1.1,1,-4,1,.
Cc1cc(C)cc(NC(=O)NCc2c(-c3ccccc3)noc2C)c1,.,-370,4.7*,.,-4,1,-173
CCC(C(=O)NCCC(C)C)n1ccc2cc(S(=O)(=O)N3CCCCC3)ccc21 (centres undefined),.,-170,2.7*,.,-14,1.1,-159
C[C@H](NC(=O)NCc1ccc(F)cc1)C(=O)O,8,5,0.95,0.9,-1,1,.
CC(C)CC(=O)NC(NC(=S)Nc1sc2c(c1C#N)CCCC2)C(Cl)(Cl)Cl (centres undefined),46,41*,0.59,0.5,7,0.93,41*
CCCCN1C(=O)/C(=C/C=C2\Oc3ccccc3N2CC)SC1=S,31,.,.,0.7,.,.,.
Cn1nc([N+](=O)[O-])nc1S(C)(=O)=O,-4,44*,0.56,1,-13,1.1,59*
Cc1ccc(C)c(OCc2ccc(C(=O)N3N=C(C(F)F)CC3(O)C(F)F)o2)c1 (centres undefined),4,5,0.95,1,8,0.92,.
CCCCn1c(=N)n(CC(=O)c2ccco2)c2ccccc21,18,-7,1.1,0.8,12,0.88,.
SMILES,bIAP inh,mIAP inh,mIAP act,bIAP activator,hIAP inh,hIAP act,mIAP inh conf
COCCNC(=O)Nc1ccc2c(c1)N(C)C(=O)CS2,-1,19,0.81,1,8,0.92,.
Cc1cccc(OCC(=O)Nc2ccncc2)c1C,.,-13,1.1,.,-6,1.1,.
CC(C)c1ccc(OCC(=O)NNC(=O)c2cnccn2)cc1,.,15,0.85,.,-6,1.1,.
COn1c(-c2ccc(Cl)cc2)nc2ccc(Cl)cc21,8,3,0.97,0.9,-2,1,.
O=C(NCC1CCN(Cc2ccccc2F)CC1)Nc1cccc(Br)c1,.,-226,3.3*,.,-39,1.4,-105
S=c1[nH]nc(-c2n[nH]c3c2CCC3)n1/N=C/C=C/c1ccco1,.,50*,0.5,.,9,0.91,42*
Cc1ccc(C)c2[nH]c(=O)c(CN(CC3CCCO3)C(=S)NCc3ccco3)cc12 (centres undefined),.,9,0.91,.,8,0.92,.
C#CCOCCOCCOCCNc1nc(N2CCN(C(=O)[C@H](CCC(=O)O)n3cc(C(N)CO)nn3)CC2)nc(N2CCN(C(=O)[C@H](CCC(=O)O)n3cc(C(N)CC(C)C)nn3)CC2)n1 (some centres undefined),.,4,0.95,.,10,0.9,.
Cc1c(Br)c(O)c(Br)c2sc(=O)oc12,.,59*,0.41,.,-9,1.1,65*
O=C(Nc1ccc(-n2ccc(C(F)(F)F)n2)cc1)Nc1cccc(Cl)c1,.,-178,2.8*,.,-2,1,-92
O=C(Nc1ccc(C(=O)N2CCCCC2)cc1)Nc1cccc(Cl)c1,.,-171,2.7*,.,-49,1.5,-139
Cc1ccc(N2CC(C(=O)Nc3nnc(SCC(=O)Nc4nc(C)cs4)s3)CC2=O)cc1 (centres undefined),1,2,0.98,1,9,0.91,.
O=C(N/N=C/c1ccc([N+](=O)[O-])o1)c1ccccc1NS(=O)(=O)c1cccs1,.,53*,0.47,.,-17,1.2,62*
C=C(C)C1(O)OC(=O)C=C1OC (centres undefined),5,17,0.83,1,-11,1.1,.
